Data reported in ChEMBL document CHEMBL3576806, “Design and synthesis of novel arctigenin analogues for the amelioration of metabolic disorders” (ACS Med Chem Lett, 2015).
Activity calls are given as the source filed them. The calls are words filed in the database; no cut-off is given here.

How the values were obtained:
L6 [1] = test: Increase in glucose uptake in rat L6 cells at 3 uM pre-treated with compound for 30 mins using 2-deoxy-D-[1,2-3H]glucose and measured after 2 hrs by liquid scintillation counting method; type: functional
Procedure, shortened: (§1)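 L6 myotubes exposed to compound for 2 h at 1.5, 3, 6, 12 or 24 μM; 2-deoxyglucose uptake expressed as fold over untreated control; 3 μM (−)-arctigenin run alongside as positive control; mean ± SEM of 3 independent experiments.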

L6 [2] = test: Ratio of glucose uptake in rat L6 cells at 3 uM after 2 hrs to glucose uptake in rat L6 cells at 3 uM after 2 hrs in presence of 3 uM (-)-arctigenin; type: functional
Procedure, shortened: (§2)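 Glucose uptake in L6 myotubes after 2 h compound exposure divided by uptake with the 3 μM (−)-arctigenin positive control run in parallel.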

L6 [3] = test: Increase in glucose uptake in rat L6 cells at 3 uM […] using 2-deoxy-D-[1,2-3H]glucose and measured after 2 hrs […] by liquid scintillation counting method; type: functional; procedure, shortened: as §1
L6 [4] = test: Ratio of glucose uptake in rat L6 cells at 1.5 uM after 2 hrs to glucose uptake in rat L6 cells at 1.5 uM after 2 hrs in presence of 3 uM (-)-arctigenin; type: functional; procedure, shortened: as §2
L6 [5] = test: Increase in glucose uptake in rat L6 cells at 1.5 uM pre-treated with compound for 30 mins using 2-deoxy-D-[1,2-3H]glucose and measured after 2 hrs in presence of 3 uM (-)-arctigenin by liquid scintillation counting method; type: functional; procedure, shortened: as §1
L6 [6] = test: Increase in glucose uptake in rat L6 cells at 1.5 uM pre-treated with compound for 30 mins using 2-deoxy-D-[1,2-3H]glucose and measured after 2 hrs by liquid scintillation counting method; type: functional; procedure, shortened: as §1
L6 [7] = test: Increase in glucose uptake in rat L6 cells at 12 uM pre-treated with compound for 30 mins using 2-deoxy-D-[1,2-3H]glucose and measured after 2 hrs […] by liquid scintillation counting method; type: functional; procedure, shortened: as §1
L6 [8] = test: Ratio of glucose uptake in rat L6 cells at 12 uM after 2 hrs to glucose uptake in rat L6 cells at 12 uM after 2 hrs in presence of 3 uM (-)-arctigenin; type: functional; procedure, shortened: as §2
L6 [9] = test: Increase in glucose uptake in rat L6 cells at 12 uM pre-treated with compound for 30 mins using 2-deoxy-D-[1,2-3H]glucose and measured after 2 hrs by liquid scintillation counting method; type: functional; procedure, shortened: as §1
L6 [10] = test: Increase in glucose uptake in rat L6 cells at 24 uM pre-treated with compound for 30 mins using 2-deoxy-D-[1,2-3H]glucose and measured after 2 hrs by liquid scintillation counting method; type: functional; procedure, shortened: as §1
L6 [11] = test: Increase in glucose uptake in rat L6 cells at 24 uM pre-treated with compound for 30 mins using 2-deoxy-D-[1,2-3H]glucose and measured after 2 hrs […] by liquid scintillation counting method; type: functional; procedure, shortened: as §1
L6 [12] = test: Ratio of glucose uptake in rat L6 cells at 24 uM after 2 hrs to glucose uptake in rat L6 cells at 24 uM after 2 hrs in presence of 3 uM (-)-arctigenin; type: functional; procedure, shortened: as §2
L6 [13] = test: Increase in glucose uptake in rat L6 cells at 6 umol/L pre-treated with compound for 30 mins using 2-deoxy-D-[1,2-3H]glucose and measured after 2 hrs by liquid scintillation counting method relative to control; type: functional; procedure, shortened: as §1
L6 [14] = test: Ratio of glucose uptake in rat L6 cells at 6 uM after 2 hrs to glucose uptake in rat L6 cells at 6 uM after 2 hrs in presence of 3 uM (-)-arctigenin; type: functional; procedure, shortened: as §2
L6 [15] = test: Increase in glucose uptake in rat L6 cells at 6 uM pre-treated with compound for 30 mins using 2-deoxy-D-[1,2-3H]glucose and measured after 2 hrs by liquid scintillation counting method; type: functional; procedure, shortened: as §1
L6 [16] = test: Increase in glucose uptake in rat L6 cells at 6 uM pre-treated with compound for 30 mins using 2-deoxy-D-[1,2-3H]glucose and measured after 2 hrs […] by liquid scintillation counting method; type: functional; procedure, shortened: as §1
[17] = AUC (0 to t) in ob/ob mouse at 50 mg/kg, ip measured after 0.5 to 24 hrs; type: ADME, organism-based; parameters: dose 50 mg/kg, time upper 24 hr, time lower 0.5 hr, route intraperitoneal; settings: in vivo
Mus musculus [18] = test: Toxicity in ob/ob mouse assessed as effect on feeding behavior at 50 mg/kg, ip bid for 23 days; type: organism-based; settings: in vivo, 552 h
Procedure, shortened: (§3)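 ob/ob mice given 50 mg/kg intraperitoneally or vehicle twice daily for 23 d; body weight and food intake recorded regularly, fed and fasting blood glucose measured throughout, serum triacylglycerol, cholesterol and NEFA measured at end of treatment; mean ± SEM, n = 6–8 mice, compared with vehicle group.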

Mus musculus [19] = test: Antidiabetic activity in ob/ob mouse assessed as reduction in body weight at 50 mg/kg, ip bid for 23 days measured on day 3; type: functional, organism-based; procedure, shortened: as §3
L6 [20] = test: Induction of fatty acid oxidation in rat L6 cells using [9,10-3H(N)]-palmitic acid incubated for 2 hrs in presence of AMPK inhibitor compound-C; type: functional, cell-based
Procedure, shortened: (§4)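 Fatty acid oxidation measured in L6 myotubes after compound treatment, also with compound C to block AMPK; mean ± SEM, n = 3 independent experiments.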

[21] = Cmax in ob/ob mouse at 50 mg/kg, ip measured after 0.5 to 24 hrs; type: ADME, organism-based; parameters: dose 50 mg/kg, route intraperitoneal; settings: in vivo
Mus musculus [22] = test: Antidiabetic activity in ob/ob mouse assessed as reduction in fed glucose levels at 50 mg/kg, ip bid for 12 days; type: functional; parameters: scale not given: the % may be the effect or the level left; procedure, shortened: as §3
L6 [23] = test: Induction of fatty acid oxidation in rat L6 cells at 6 uM using [9,10-3H(N)]-palmitic acid incubated for 2 hrs; type: functional, cell-based; procedure, shortened: as §4
L6 [24] = test: Induction of fatty acid oxidation in rat L6 cells at 3 uM using [9,10-3H(N)]-palmitic acid incubated for 2 hrs; type: functional, cell-based; procedure, shortened: as §4
L6 [25] = test: Increase in glucose uptake in rat L6 cells pre-treated with compound for 30 mins using 2-deoxy-D-[1,2-3H]glucose and measured after 2 hrs in presence of 10 uM AMPK inhibitor compound-C by liquid scintillation counting method; type: functional, cell-based
Procedure, shortened: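 L6 myotube 2-deoxyglucose uptake after compound exposure, tested with and without the AMPK inhibitor compound C; mean ± SEM, n = 3 independent experiments.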

[26] = Tmax in ob/ob mouse at 50 mg/kg, ip measured after 0.5 to 24 hrs; type: ADME, organism-based; settings: in vivo
Mus musculus [27] = test: Antidiabetic activity in ob/ob mouse assessed as reduction in fasting blood glucose levels at 50 mg/kg, ip bid for 12 days; type: functional; parameters: scale not given: the % may be the effect or the level left; procedure, shortened: as §3
Mus musculus [28] = test: Antidiabetic activity in ob/ob mouse assessed as reduction in total cholesterol levels at 50 mg/kg, ip bid for 23 days; type: functional; parameters: scale not given: the % may be the effect or the level left; procedure, shortened: as §3
Mus musculus [29] = test: Antidiabetic activity in ob/ob mouse assessed as effect on serum triglyceride levels at 50 mg/kg, ip bid for 23 days; type: functional, organism-based; procedure, shortened: as §3
L6 [30] = test: Induction of depolarization of mitochondrial membrane potential in rat L6 cells incubated for 10 mins by fluorescence based assay; type: functional, cell-based
Procedure, shortened: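 L6 myotubes treated 10 min over a concentration series; mitochondrial membrane potential (Δψm) depolarization measured; mean ± SEM, n = 3 independent experiments.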

Mus musculus [31] = test: Antidiabetic activity in ob/ob mouse assessed as reduction in NEFA levels at 50 mg/kg, ip bid for 23 days; type: functional; parameters: scale not given: the % may be the effect or the level left; procedure, shortened: as §3
Mus musculus [32] = test: Reduction in respiratory exchange ratio in ob/ob mouse at 50 mg/kg, ip measured at 6 min intervals […] at 23 degC by indirect calorimetry; type: functional, organism-based
L6 [33] = test: Induction of AMPK phosphorylation in rat L6 cells at 6 uM incubated for 2 hrs by Western blotting method; type: cell-based
Procedure, shortened: (§5)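 L6 myotubes treated 2 h at the stated concentrations; phosphorylated AMPK and phosphorylated ACC detected by immunoblot.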

L6 [34] = test: Induction of AMPK activation in rat L6 cells assessed as increase in ACC phosphorylation at 3 uM incubated for 2 hrs by Western blotting method; type: cell-based; procedure, shortened: as §5
L6 [35] = test: Induction of AMPK activation in rat L6 cells assessed as increase in ACC phosphorylation at 6 uM incubated for 2 hrs by Western blotting method; type: cell-based; procedure, shortened: as §5
L6 [36] = test: Induction of AMPK phosphorylation in rat L6 cells at 3 uM incubated for 2 hrs by Western blotting method; type: cell-based; procedure, shortened: as §5
L6 [37] = test: Induction of AMPK phosphorylation in rat L6 cells at 1.5 uM incubated for 2 hrs by Western blotting method; type: cell-based; procedure, shortened: as §5
L6 [38] = test: Induction of AMPK activation in rat L6 cells assessed as increase in ACC phosphorylation at 1.5 uM incubated for 2 hrs by Western blotting method; type: cell-based; procedure, shortened: as §5

In the case of `COc1ccc(C[C@H]2COC(=O)[C@@H]2Cc2ccccc2Cl)cc1OC`, the Activity (L6 [1]) is reported as 112.4%, the Ratio (L6 [2]) is reported as 0.545 and the Activity (L6 [3]) is reported as 206.4%.
`COc1cccc(C[C@H]2COC(=O)[C@@H]2Cc2ccc(O)c(OC)c2)c1` showed a Ratio (L6 [4]) of 0.503, an Activity (L6 [5]) of 241% and an Activity (L6 [6]) of 121.2%.
Work on `COc1ccc(C[C@H]2COC(=O)[C@@H]2Cc2ccc(O)cc2)cc1OC` yielded an Activity (L6 [7]) of 200.6%, a Ratio (L6 [8]) of 0.895 and an Activity (L6 [9]) of 179.5%.
With `COc1ccc(C[C@H]2C(=O)OC[C@@H]2Cc2ccc(OC)c(OC)c2)cc1O` the Ratio (L6 [4]) was 0.531, the Activity (L6 [5]) was 188.9% and the Activity (L6 [6]) was 100.4%.
`COc1ccc(C[C@H]2COC(=O)[C@@H]2Cc2ccc(O)c(OC)c2)cc1` showed an Activity (L6 [10]) of 235.1%, an Activity (L6 [11]) of 262.4% and a Ratio (L6 [12]) of 0.896.
`COc1ccc(C[C@H]2C(=O)OC[C@@H]2Cc2ccc(OC)c(OC)c2)cc1` showed a Ratio (L6 [4]) of 0.595, an Activity (L6 [5]) of 182.1% and an Activity (L6 [6]) of 108.4%.
In the case of `COc1ccccc1C[C@H]1C(=O)OC[C@@H]1Cc1ccc(OC)c(OC)c1`, the Activity (L6 [1]) is reported as 97.4%, the Ratio (L6 [2]) is reported as 0.512 and the Activity (L6 [3]) is reported as 190.1%.
In the case of `COc1cc(C[C@H]2COC[C@@H]2Cc2ccc(OC)c(OC)c2)ccc1O`, the “fold change (FC)” value (L6 [13]) is reported as 1.31.
With `COc1cc(C[C@H]2C(=O)OC[C@@H]2Cc2cc(OC)c(OC)c(OC)c2)ccc1O` the Ratio (L6 [14]) was 0.551, the Activity (L6 [15]) was 128.8% and the Activity (L6 [16]) was 233.9%.
In the case of `COc1ccc(CC2COC(=O)C2Cc2ccc(Cl)cc2)cc1OC` (racemic), the AUC(0-t) [17] is reported as 1880 ng·h/mL, the Activity (Mus musculus [18]) is reported as “Non-toxic” and the Activity (Mus musculus [19]) is reported as “Active”. The Activity (L6 [20]) was “inactive”, the Cmax [21] was 508 ng/mL and the Activity (Mus musculus [22]) was 27.7%. For the same molecule, the Ratio (L6 [14]) was 0.936, the Activity (L6 [15]) was 173.7% and the Activity (L6 [23]) was “Active”. For the same molecule, the Activity (L6 [16]) was 185.5%, the Activity (L6 [24]) was “Active” and the Activity (L6 [25]) was “inactive”. The Tmax [26] was 30 min, the Activity (Mus musculus [27]) was 27.3% and the Activity (Mus musculus [28]) was 22.4%. The Activity (Mus musculus [29]) was “inactive”, the Activity (L6 [30]) was “Dose-dependent effect” and the Activity (Mus musculus [31]) was 10%. For the same molecule, the Activity (Mus musculus [32]) was “Active”.
Work on `COc1ccc(C[C@H]2COC(=O)[C@@H]2Cc2cccc(Cl)c2)cc1OC` yielded an Activity (L6 [1]) of 114.8%, a Ratio (L6 [2]) of 0.54 and an Activity (L6 [3]) of 212.4%.
With `COc1cccc(C[C@H]2C(=O)OC[C@@H]2Cc2ccc(OC)c(OC)c2)c1` the Activity (L6 [7]) was 211.3%, the Ratio (L6 [8]) was 0.564 and the Activity (L6 [9]) was 119.2%.
In the case of `COc1ccc(C[C@@H]2COC(=O)[C@H]2Cc2ccc(Cl)cc2)cc1OC`, the Activity (L6 [33]) is reported as “inactive”, the Activity (L6 [34]) is reported as “inactive” and the Activity (L6 [35]) is reported as “inactive”. For the same molecule, the Ratio (L6 [4]) was 0.494, the Activity (L6 [36]) was “inactive” and the Activity (L6 [37]) was “inactive”. The Activity (L6 [38]) was “inactive”, the Activity (L6 [5]) was 208.9% and the Activity (L6 [6]) was 103.1%.
